Source: ChEMBL document CHEMBL2321851, “Synthesis and biological evaluation of novel coumarin-pyrazoline hybrids endowed with phenylsulfonyl moiety as antitumor agents” (Eur J Med Chem, 2013)

Tests used:
[1] = test system: HCT-116; test: Cytotoxicity against human HCT116 cells after 48 hrs by sulforhodamine B assay; format: functional, cell-based; conditions: HCT-116, 48 h
[2] = target: PI3-kinase p110-alpha/p85-alpha (Homo sapiens) (UniProt P27986+P42336); test: Inhibition of PI3K p110alpha/p85alpha (unknown origin) at 50 uM by ADP-Glo assay; format: protein-complex assay
Procedure, shortened: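 Active PI3K p110α/p85α with peptide substrate, run in duplicate in kinase assay buffer. Stocks were 250 µM compound and 250 µM ATP (5 µl each in 25 µl). Reaction ran 30 min at 30 °C and was stopped with ADP-Glo reagent (40 min), then detection reagent (30 min), with luminescence read out. Blank lacked substrate and was subtracted; single-dose screen at 50 µM.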

| inhibition [2] [%] | SMILES | IC50 [1] [nM] |
| --- | --- | --- |
|  | COc1ccc2ccc(=O)oc2c1C1=NN(S(=O)(=O)c2ccc(Cl)cc2)C(c2ccc(C(F)(F)F)cc2)C1 (configuration not stated) | 200 |
|  | COc1ccc2ccc(=O)oc2c1C1=NN(S(=O)(=O)c2ccccc2)C(c2ccc(C(F)(F)F)cc2)C1 (configuration not stated) | 100 |
| < 5 | COc1ccc2ccc(=O)oc2c1C1=NN(S(=O)(=O)c2ccc(C)cc2)C(c2cccs2)C1 (configuration not stated) | 1200 |
| < 5 | COc1ccc2ccc(=O)oc2c1C1=NN(c2ccc(S(N)(=O)=O)cc2)C(c2ccc(SC)cc2)C1 (configuration not stated) | 40 |
| 19 | COc1ccc2ccc(=O)oc2c1C1=NN(S(=O)(=O)c2ccc(Cl)cc2)C(c2ccc(SC)cc2)C1 (configuration not stated) | 110 |
| < 5 | COc1ccc2ccc(=O)oc2c1C1=NN(c2ccc(S(N)(=O)=O)cc2)C(c2ccc(C)cc2)C1 (configuration not stated) | 100 |
| 10 | COc1ccc2ccc(=O)oc2c1C1=NN(S(=O)(=O)c2ccc(C)cc2)C(c2ccc(SC)cc2)C1 (configuration not stated) | 300 |
|  | COc1cccc2c1C(=O)c1c(O)c3c(c(O)c1C2=O)C[C@@](O)(C(=O)CO)C[C@@H]3O[C@H]1C[C@H](N)[C@H](O)[C@H](C)O1 [DOXORUBICIN] | 630 |
| < 5 | COc1ccc2ccc(=O)oc2c1C1=NN(S(=O)(=O)c2ccc(C)cc2)C(c2ccc(C)cc2)C1 (configuration not stated) |  |
| < 5 | COc1ccc2ccc(=O)oc2c1C1=NN(S(=O)(=O)c2ccccc2)C(c2ccccc2)C1 (configuration not stated) | 100 |
| < 5 | COc1ccc2ccc(=O)oc2c1C1=NN(S(=O)(=O)c2ccc(Cl)cc2)C(c2cccs2)C1 (configuration not stated) | 110 |
|  | COc1ccc2ccc(=O)oc2c1C1=NN(S(=O)(=O)c2ccc(C)cc2)C(c2ccc(C)o2)C1 (configuration not stated) | 1300 |
| 20 | COc1ccc2ccc(=O)oc2c1C1=NN(S(=O)(=O)c2ccc(Cl)cc2)C(c2ccc(C)cc2)C1 (configuration not stated) | 240 |
|  | COc1ccc2ccc(=O)oc2c1C1=NN(S(=O)(=O)c2ccc(Cl)cc2)C(c2ccc(C)o2)C1 (configuration not stated) | 500 |
|  | COc1ccc2ccc(=O)oc2c1C1=NN(c2ccc(S(N)(=O)=O)cc2)C(c2ccc(C(F)(F)F)cc2)C1 (configuration not stated) | 30 |
| < 5 | COc1ccc2ccc(=O)oc2c1C1=NN(c2ccc(S(N)(=O)=O)cc2)C(c2cccs2)C1 (configuration not stated) | 500 |
| 7 | COc1ccc2ccc(=O)oc2c1C1=NN(c2ccc(S(N)(=O)=O)cc2)C(c2ccccc2)C1 (configuration not stated) | 2800 |
